Test results published in ChEMBL document CHEMBL1687824, “Overexpression of patA and patB, which encode ABC transporters, is associated with fluoroquinolone resistance in clinical isolates of Streptococcus pneumoniae” (2011).
Converted amounts (≈) assume the structure as drawn.

How the values were obtained:
Streptococcus pneumoniae [1] = test: Antibacterial activity against Streptococcus pneumoniae M46A overexpressing patA, patB and inactivated patA with single mutation by standardized agar doubling dilution method; assay type: functional
Method in brief: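 MICs were determined by agar doubling dilution following BSAC guidelines, with no efflux inhibitor. Strains were grown in brain heart infusion broth for 24 h at 37°C in 5% CO2. Species identity was confirmed by Gram stain, optochin sensitivity and capsule test. Control strain R6 was tested alongside.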

Streptococcus pneumoniae [2] = test: Antibacterial activity against Streptococcus pneumoniae M303 overexpressing patA, patB and inactivated patA with single mutation by standardized agar doubling dilution method in presence of 50 uM sodium orthovanadate efflux pump inhibitor; assay type: functional
Method in brief: (§1)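 MICs determined by BSAC standardized agar doubling dilution. Strains were grown in brain heart infusion broth for 24 h at 37°C in 5% CO2. Inhibitor arms had reserpine at 20 μg/ml or sodium orthovanadate at 50 μM in the agar. Mutants were made by transforming magellan2 insertion amplimers into clinical isolates and selecting on spectinomycin 100 mg/liter, with a no-DNA spontaneous-mutation control.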

Streptococcus pneumoniae [3] = test: Antibacterial activity against Streptococcus pneumoniae M305 overexpressing patA, patB and inactivated patB with single mutation by standardized agar doubling dilution method in presence of 20 ug/ml reserpine efflux pump inhibitor; assay type: functional; method in brief: as §1
Streptococcus pneumoniae [4] = test: Antibacterial activity against Streptococcus pneumoniae M298 overexpressing patA, patB and inactivated patA with single mutation by standardized agar doubling dilution method in presence of 50 uM sodium orthovanadate efflux pump inhibitor
Streptococcus pneumoniae [5] = test: Antibacterial activity against fluoroquinolone-resistant Streptococcus pneumoniae M97 FQ-R overexpressing patA, patB by standardized agar doubling dilution method; assay type: functional
Method in brief: (§2)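 MIC by agar doubling dilution per BSAC guidelines; strains pregrown in brain heart infusion broth 24 h, 37°C, 5% CO2. MICs measured alone and with efflux pump inhibitors reserpine (20 μg/ml) or sodium orthovanadate (50 μM); synergy defined as ≥2-dilution MIC reduction in presence of inhibitor.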

Streptococcus pneumoniae [6] = test: Antibacterial activity against Streptococcus pneumoniae M311 overexpressing patA, patB and inactivated patA with single mutation by standardized agar doubling dilution method in presence of 50 uM sodium orthovanadate efflux pump inhibitor; assay type: functional; method in brief: as §1
Streptococcus pneumoniae [7] = test: Antibacterial activity against wild type Streptococcus pneumoniae M4 NCTC 7465 type 1 by standardized agar doubling dilution method in presence of 50 uM sodium orthovanadate efflux pump inhibitor; assay type: functional
Streptococcus pneumoniae [8] = test: Antibacterial activity against Streptococcus pneumoniae M300 overexpressing patA, patB and inactivated patA with single mutation by standardized agar doubling dilution method in presence of 50 uM sodium orthovanadate efflux pump inhibitor; assay type: functional; method in brief: as §1
Streptococcus pneumoniae [9] = test: Antibacterial activity against fluoroquinolone-resistant Streptococcus pneumoniae M79 FQ-R overexpressing patA, patB by standardized agar doubling dilution method in presence of 20 ug/ml reserpine efflux pump inhibitor; assay type: functional
Method in brief: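 Clinical S. pneumoniae isolates grown in BHI broth 24 h at 37°C in 5% CO2. MICs by agar doubling dilution per BSAC guidelines, alone or with efflux inhibitor reserpine (20 μg/ml) or sodium orthovanadate (50 μM). Synergy defined as ≥2-dilution MIC reduction in presence of inhibitor.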

Streptococcus pneumoniae [10] = test: Antibacterial activity against fluoroquinolone-resistant Streptococcus pneumoniae M83 FQ-R overexpressing patA, patB by standardized agar doubling dilution method in presence of 50 uM sodium orthovanadate efflux pump inhibitor; assay type: functional; method in brief: as §2
Streptococcus pneumoniae [11] = test: Antibacterial activity against Streptococcus pneumoniae M86B overexpressing patA, patB and inactivated patB with single mutation by standardized agar doubling dilution method in presence of 50 uM sodium orthovanadate efflux pump inhibitor; assay type: functional
Method in brief: (§3)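 MICs were determined by BSAC agar doubling dilution in the presence of sodium orthovanadate at 50 μM. Cultures were grown in BHI broth for 24 h at 37°C in 5% CO2, with R6 as control. Synergy was defined as an MIC reduction of ≥2 dilutions with the inhibitor present.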

Streptococcus pneumoniae [12] = test: Antibacterial activity against Streptococcus pneumoniae M86A overexpressing patA, patB and inactivated patA with single mutation by standardized agar doubling dilution method in presence of 50 uM sodium orthovanadate efflux pump inhibitor; assay type: functional; method in brief: as §3
Streptococcus pneumoniae [13] = test: Antibacterial activity against wild type Streptococcus pneumoniae R6 by standardized agar doubling dilution method in presence of 20 ug/ml reserpine efflux pump inhibitor; assay type: functional
Method in brief: (§4)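 MIC by agar doubling dilution following BSAC guidelines. Strains grown in brain heart infusion broth 24 h at 37°C in 5% CO2. Where an efflux pump inhibitor applies, MIC redetermined with reserpine at 20 μg/ml or sodium orthovanadate at 50 μM. Synergy taken as a fall in MIC of ≥2 dilutions with inhibitor present. Dye resistance defined relative to R6 (both dyes ≥2 dilutions higher).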

Streptococcus pneumoniae [14] = test: Antibacterial activity against wild type Streptococcus pneumoniae R6 by standardized agar doubling dilution method; assay type: functional; method in brief: as §4
Streptococcus pneumoniae [15] = test: Antibacterial activity against wild type Streptococcus pneumoniae M4 NCTC 7465 type 1 by standardized agar doubling dilution method in presence of 20 ug/ml reserpine efflux pump inhibitor; assay type: functional; method in brief: as §4
Streptococcus pneumoniae [16] = test: Antibacterial activity against wild-type Streptococcus pneumoniae R6 by standardized agar doubling dilution method in presence of 20 ug/ml reserpine efflux pump inhibitor
Streptococcus pneumoniae [17] = test: Antibacterial activity against dye-resistant Streptococcus pneumoniae M55 DR overexpressing patA, patB by standardized agar doubling dilution method in presence of 20 ug/ml reserpine efflux pump inhibitor; assay type: functional; method in brief: as §4
Streptococcus pneumoniae [18] = test: Antibacterial activity against Streptococcus pneumoniae M86A overexpressing patA, patB and inactivated patA with single mutation by standardized agar doubling dilution method in presence of 20 ug/ml reserpine efflux pump inhibitor; assay type: functional
Method in brief: (§5)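 MICs were determined by BSAC agar doubling dilution in the presence of reserpine at 20 μg/ml. Strains were grown in BHI broth for 24 h at 37°C in 5% CO2, with R6 as control. Synergy was defined as an MIC drop of ≥2 dilutions with the inhibitor.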

Streptococcus pneumoniae [19] = test: Antibacterial activity against fluoroquinolone, dye-susceptible Streptococcus pneumoniae M295 S overexpressing patA, patB by standardized agar doubling dilution method in presence of 20 ug/ml reserpine efflux pump inhibitor; assay type: functional; method in brief: as §4
Streptococcus pneumoniae [20] = test: Antibacterial activity against fluoroquinolone, dye-resistant Streptococcus pneumoniae M296 overexpressing patA, patB by standardized agar doubling dilution method in presence of 20 ug/ml reserpine efflux pump inhibitor; assay type: functional; method in brief: as §4
Streptococcus pneumoniae [21] = test: Antibacterial activity against dye-resistant Streptococcus pneumoniae M46 DR overexpressing patA, patB by standardized agar doubling dilution method in presence of 50 uM sodium orthovanadate efflux pump inhibitor; assay type: functional; method in brief: as §3
Streptococcus pneumoniae [22] = test: Antibacterial activity against wild type Streptococcus pneumoniae M3 NCTC 7466 type 2 by standardized agar doubling dilution method in presence of 20 ug/ml reserpine efflux pump inhibitor; assay type: functional; method in brief: as §4
Streptococcus pneumoniae [23] = test: Antibacterial activity against Streptococcus pneumoniae M86B overexpressing patA, patB and inactivated patB with single mutation by standardized agar doubling dilution method in presence of 20 ug/ml reserpine efflux pump inhibitor; assay type: functional; method in brief: as §5
Streptococcus pneumoniae [24] = test: Antibacterial activity against fluoroquinolone, dye-resistant Streptococcus pneumoniae M86 overexpressing patA, patB by standardized agar doubling dilution method in presence of 20 ug/ml reserpine efflux pump inhibitor; assay type: functional; method in brief: as §4
Streptococcus pneumoniae [25] = test: Antibacterial activity against fluoroquinolone, dye-resistant Streptococcus pneumoniae M86 overexpressing patA, patB by standardized agar doubling dilution method in presence of 50 uM sodium orthovanadate efflux pump inhibitor; assay type: functional; method in brief: as §4

## O=C(O)c1cn(C2CC2)c2cc(N3CCNCC3)c(F)cc2c1=O [CIPROFLOXACIN]
Streptococcus pneumoniae [1]
  MIC: 0.12 µg/mL (≈ 0.362 µM)
Streptococcus pneumoniae [2]
  MIC: 0.12 µg/mL
Streptococcus pneumoniae [3]
  MIC: 8 µg/mL
Streptococcus pneumoniae [4]
  MIC: 8 µg/mL
Streptococcus pneumoniae [5]
  MIC: 8 µg/mL (≈ 24.1 µM)
Streptococcus pneumoniae [6]
  MIC: 4 µg/mL
Streptococcus pneumoniae [7]
  MIC: 1 µg/mL
Streptococcus pneumoniae [8]
  MIC: 2 µg/mL
Streptococcus pneumoniae [9]
  MIC: 32 µg/mL
Streptococcus pneumoniae [10]
  MIC: 1 µg/mL

## CC[n+]1c(-c2ccccc2)c2cc(N)ccc2c2ccc(N)cc21.[Br-] [HOMIDIUM BROMIDE]
Streptococcus pneumoniae [1]
  MIC: 0.5 µg/mL
Streptococcus pneumoniae [11]
  MIC: 0.5 µg/mL
Streptococcus pneumoniae [12]
  MIC: 0.5 µg/mL
Streptococcus pneumoniae [2]
  MIC: 1 µg/mL
Streptococcus pneumoniae [13]
  MIC: 0.3 µg/mL
Streptococcus pneumoniae [14]
  MIC: 1 µg/mL
Streptococcus pneumoniae [15]
  MIC: 0.3 µg/mL
Streptococcus pneumoniae [16]
  MIC: 0.25 µg/mL
Streptococcus pneumoniae [17]
  MIC: 0.5 µg/mL
Streptococcus pneumoniae [3]
  MIC: 0.5 µg/mL
Streptococcus pneumoniae [4]
  MIC: 0.5 µg/mL
Streptococcus pneumoniae [5]
  MIC: 4 µg/mL
Streptococcus pneumoniae [6]
  MIC: 8 µg/mL
Streptococcus pneumoniae [18]
  MIC: 0.5 µg/mL
Streptococcus pneumoniae [19]
  MIC: 0.25 µg/mL
Streptococcus pneumoniae [20]
  MIC: 0.5 µg/mL
Streptococcus pneumoniae [21]
  MIC: 1 µg/mL
Streptococcus pneumoniae [7]
  MIC: 0.3 µg/mL
Streptococcus pneumoniae [22]
  MIC: 0.5 µg/mL
Streptococcus pneumoniae [23]
  MIC: 0.5 µg/mL
Streptococcus pneumoniae [24]
  MIC: 0.5 µg/mL
Streptococcus pneumoniae [8]
  MIC: 0.5 µg/mL
Streptococcus pneumoniae [9]
  MIC: 0.5 µg/mL
Streptococcus pneumoniae [25]
  MIC: 0.5 µg/mL
Streptococcus pneumoniae [10]
  MIC: 4 µg/mL
